Results from the M2OR odorant receptor database.
Numbering of substitutions follows the chain as printed.

How the values were obtained:
Conditions in all cases: stereoisomer not certain
OR8D1 (Homo sapiens) = molecular target: T1, OR8D1 (Homo sapiens) (UniProt Q8WZ84)
T1 sequence (whole entry): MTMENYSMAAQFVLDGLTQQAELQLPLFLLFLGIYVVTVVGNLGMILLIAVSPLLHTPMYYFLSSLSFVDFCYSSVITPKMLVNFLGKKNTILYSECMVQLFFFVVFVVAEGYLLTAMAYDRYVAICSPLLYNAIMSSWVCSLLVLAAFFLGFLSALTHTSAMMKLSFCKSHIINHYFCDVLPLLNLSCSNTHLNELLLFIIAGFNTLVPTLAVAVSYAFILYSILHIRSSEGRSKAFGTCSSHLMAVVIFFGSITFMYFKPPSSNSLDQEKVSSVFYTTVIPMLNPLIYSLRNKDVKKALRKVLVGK
How it was run: (§1)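 Each entry records the cell line, G-protein, co-transfected protein and tags used. Methods varied with the source, often transient luciferase assays in mammalian cell lines. A receptor–molecule pair is called responsive (active) if the original authors judged its signal statistically different from baseline and non-responsive (inactive) otherwise.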

OR8B3 H20R Q24R M114I = test system: T2, OR8B3 H20R Q24R M114I
T2 sequence (whole entry): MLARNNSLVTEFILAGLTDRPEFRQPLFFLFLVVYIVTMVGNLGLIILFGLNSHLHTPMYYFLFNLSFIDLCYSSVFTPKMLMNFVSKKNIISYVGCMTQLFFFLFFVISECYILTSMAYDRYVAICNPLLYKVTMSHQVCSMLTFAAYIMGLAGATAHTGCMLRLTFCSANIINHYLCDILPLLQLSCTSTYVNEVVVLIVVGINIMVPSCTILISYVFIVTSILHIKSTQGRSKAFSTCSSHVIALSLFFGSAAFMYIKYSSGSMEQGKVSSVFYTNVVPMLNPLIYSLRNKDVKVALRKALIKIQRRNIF
How it was run: as §1

OR8B3 H20R Q24R Y113H = test system: T3, OR8B3 H20R Q24R Y113H
T3 sequence (whole entry): T2 sequence (whole entry) with Y113H, I114M
How it was run: as §1

OR8B3 H20R Q24R = test system: T4, OR8B3 H20R Q24R
T4 sequence (whole entry): T2 sequence (whole entry) with I114M
How it was run: as §1

OR8B4 (Homo sapiens) = molecular target: T5, OR8B4 (Homo sapiens) (UniProt Q96RC9)
T5 sequence (whole entry): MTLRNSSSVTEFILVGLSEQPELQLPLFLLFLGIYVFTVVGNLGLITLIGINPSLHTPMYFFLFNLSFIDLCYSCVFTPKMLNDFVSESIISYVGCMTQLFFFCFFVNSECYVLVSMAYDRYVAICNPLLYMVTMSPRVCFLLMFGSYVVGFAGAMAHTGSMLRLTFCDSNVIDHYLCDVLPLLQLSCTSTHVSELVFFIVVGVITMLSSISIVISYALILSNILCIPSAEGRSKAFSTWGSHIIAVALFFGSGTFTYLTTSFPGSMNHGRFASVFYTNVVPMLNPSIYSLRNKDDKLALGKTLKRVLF
How it was run: as §1

OR8B4 = test system: T6, OR8B4
T6 sequence (whole entry): T5 sequence (whole entry) with E22G
How it was run: as §1

OR8B8 (Homo sapiens) = molecular target: T7, OR8B8 (Homo sapiens) (UniProt Q15620)
T7 sequence (whole entry): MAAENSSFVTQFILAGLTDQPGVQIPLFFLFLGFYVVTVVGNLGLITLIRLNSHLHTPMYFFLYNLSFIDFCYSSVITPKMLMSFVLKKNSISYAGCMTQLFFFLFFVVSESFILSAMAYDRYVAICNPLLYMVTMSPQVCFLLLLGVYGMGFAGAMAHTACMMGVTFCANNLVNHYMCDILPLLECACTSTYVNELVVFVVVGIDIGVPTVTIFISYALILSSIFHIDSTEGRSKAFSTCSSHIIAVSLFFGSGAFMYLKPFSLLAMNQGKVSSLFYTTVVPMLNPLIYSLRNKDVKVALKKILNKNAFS
How it was run: as §1

OR8B8 L101P = test system: T8, OR8B8 L101P
T8 sequence (whole entry): T7 sequence (whole entry) with L101P
How it was run: as §1

OR8D1 C127G L194P = test system: T9, OR8D1 C127G L194P
T9 sequence (whole entry): T1 sequence (whole entry) with C127G, L194P
How it was run: as §1

OR8D1 L194P = test system: T10, OR8D1 L194P
T10 sequence (whole entry): T1 sequence (whole entry) with L194P
How it was run: as §1

## CC(C)CCO
OR8D1 (Homo sapiens)
  odorant receptor agonist call: inactive

## CCCCCCC=CCCC=O
OR8B3 H20R Q24R M114I
  odorant receptor agonist call: inactive
OR8B3 H20R Q24R Y113H
  odorant receptor agonist call: inactive
OR8B3 H20R Q24R
  odorant receptor agonist call: inactive
OR8B4 (Homo sapiens)
  odorant receptor agonist call: inactive
OR8B4
  odorant receptor agonist call: inactive
OR8B8 (Homo sapiens)
  odorant receptor agonist call: inactive
OR8B8 L101P
  odorant receptor agonist call: inactive
OR8D1 (Homo sapiens)
  odorant receptor agonist call: inactive
OR8D1 C127G L194P
  odorant receptor agonist call: inactive

## COC(=O)C(C)C
OR8D1 (Homo sapiens)
  odorant receptor agonist call: inactive

## CC(=O)c1c(C)c([N+](=O)[O-])c(C(C)(C)C)c([N+](=O)[O-])c1C
OR8B4 (Homo sapiens)
  odorant receptor agonist call: inactive
OR8B8 (Homo sapiens)
  odorant receptor agonist call: inactive
OR8D1 (Homo sapiens)
  odorant receptor agonist call: inactive

## CC(CO)CS (stereo not given)
OR8B4 (Homo sapiens)
  odorant receptor agonist call: inactive
OR8B8 (Homo sapiens)
  odorant receptor agonist call: inactive
OR8D1 (Homo sapiens)
  odorant receptor agonist call: inactive

## OCC=Cc1ccccc1
OR8D1 (Homo sapiens)
  odorant receptor agonist call: inactive

## CC1=NC(C)C(C)S1 (stereo not given)
OR8B3 H20R Q24R M114I
  odorant receptor agonist call: inactive
OR8B3 H20R Q24R Y113H
  odorant receptor agonist call: inactive
OR8B3 H20R Q24R
  odorant receptor agonist call: inactive
OR8B4 (Homo sapiens)
  odorant receptor agonist call: inactive
OR8B4
  odorant receptor agonist call: inactive
OR8B8 (Homo sapiens)
  odorant receptor agonist call: inactive
OR8B8 L101P
  odorant receptor agonist call: inactive
OR8D1 (Homo sapiens)
  odorant receptor agonist call: inactive
OR8D1 C127G L194P
  odorant receptor agonist call: inactive
OR8D1 L194P
  odorant receptor agonist call: inactive

## CCCCC(=O)OCC
OR8D1 (Homo sapiens)
  odorant receptor agonist call: inactive

## CCCCCC(=O)C(C)C(C)=O (stereo not given)
OR8B4 (Homo sapiens)
  odorant receptor agonist call: inactive
OR8B8 (Homo sapiens)
  odorant receptor agonist call: inactive
OR8D1 (Homo sapiens)
  odorant receptor agonist call: inactive

## CCCCCC(S)C(C)CO (stereo not given)
OR8B4 (Homo sapiens)
  odorant receptor agonist call: inactive
OR8B8 (Homo sapiens)
  odorant receptor agonist call: inactive
OR8D1 (Homo sapiens)
  odorant receptor agonist call: inactive

## CCCC(S)CCO (stereo not given)
OR8D1 (Homo sapiens)
  odorant receptor agonist call: inactive

## C=Cc1ccc(O)c(OC)c1
OR8D1 (Homo sapiens)
  odorant receptor agonist call: inactive

## CC(C)=CCCC(C)=CCO
OR8D1 (Homo sapiens)
  odorant receptor agonist call: inactive

## COc1nccnc1C(C)C
OR8D1 (Homo sapiens)
  odorant receptor agonist call: inactive

## CCC(=O)C(C)S (stereo not given)
OR8D1 (Homo sapiens)
  odorant receptor agonist call: inactive

## CCc1ncc(C)nc1CC
OR8D1 (Homo sapiens)
  odorant receptor agonist call: inactive

## CCCC(O)CC(=O)OCC (stereo not given)
OR8D1 (Homo sapiens)
  odorant receptor agonist call: inactive

## SCc1cccs1
OR8D1 (Homo sapiens)
  odorant receptor agonist call: inactive

## CCCCCC=O
OR8D1 (Homo sapiens)
  odorant receptor agonist call: inactive

## CCC(C)c1nccnc1OC (stereo not given)
OR8D1 (Homo sapiens)
  odorant receptor agonist call: inactive

## CCC(=O)O
OR8D1 (Homo sapiens)
  odorant receptor agonist call: inactive

## CCC(C)C=O (stereo not given)
OR8D1 (Homo sapiens)
  odorant receptor agonist call: inactive

## CCCCCCCCC=CC=O
OR8D1 (Homo sapiens)
  odorant receptor agonist call: inactive

## CC(=O)O
OR8D1 (Homo sapiens)
  odorant receptor agonist call: inactive

## CC(C)=CC1CC(C)CCO1 (stereo not given)
OR8D1 (Homo sapiens)
  odorant receptor agonist call: inactive

## CCOC(=O)c1ccccc1
OR8D1 (Homo sapiens)
  odorant receptor agonist call: inactive

## CC1=CCC(C(C)C)C=C1 (stereo not given)
OR8D1 (Homo sapiens)
  odorant receptor agonist call: inactive

## CCCCCCCCCC(=O)[O-].[H+]
OR8D1 (Homo sapiens)
  odorant receptor agonist call: inactive

## CCO
OR8D1 (Homo sapiens)
  odorant receptor agonist call: inactive

## CCCCCCCCCO
OR8D1 (Homo sapiens)
  odorant receptor agonist call: inactive

## CCCCC1CCC(=O)O1 (stereo not given)
OR8D1 (Homo sapiens)
  odorant receptor agonist call: inactive

## C=C1CCC2(C(C)C)CC12 (stereo not given)
OR8D1 (Homo sapiens)
  odorant receptor agonist call: inactive

## COC1=C(C)OC(C)C1=O (stereo not given)
OR8D1 (Homo sapiens)
  odorant receptor agonist call: inactive

## CC(C)CC=O
OR8D1 (Homo sapiens)
  odorant receptor agonist call: inactive

## CCOC(=O)C1CCCCC1
OR8D1 (Homo sapiens)
  odorant receptor agonist call: inactive

## CCCC(=O)OCC
OR8D1 (Homo sapiens)
  odorant receptor agonist call: inactive

## CC(=O)c1cnccn1
OR8D1 (Homo sapiens)
  odorant receptor agonist call: inactive

## CCC(=O)C1=NCCC1
OR8D1 (Homo sapiens)
  odorant receptor agonist call: inactive

## CCOC(C)=O
OR8D1 (Homo sapiens)
  odorant receptor agonist call: inactive

## CCC=CCCC=CCO
OR8D1 (Homo sapiens)
  odorant receptor agonist call: inactive

## C=CC(=C)CCC=C(C)C
OR8D1 (Homo sapiens)
  odorant receptor agonist call: inactive

## CCCCCC=CCCC=O
OR8D1 (Homo sapiens)
  odorant receptor agonist call: inactive

## CCOC(=O)C(C)C
OR8D1 (Homo sapiens)
  odorant receptor agonist call: inactive

## CCCCC=CC=CC=O
OR8D1 (Homo sapiens)
  odorant receptor agonist call: inactive

## CCCCCCO
OR8D1 (Homo sapiens)
  odorant receptor agonist call: inactive

## CCCCCC1CCC(=O)O1 (stereo not given)
OR8D1 (Homo sapiens)
  odorant receptor agonist call: inactive

## C=CC(=O)CCCCC
OR8D1 (Homo sapiens)
  odorant receptor agonist call: inactive

## CCOC(=O)C=Cc1ccccc1
OR8D1 (Homo sapiens)
  odorant receptor agonist call: inactive

## COCCC(C)(C)S
OR8D1 (Homo sapiens)
  odorant receptor agonist call: inactive

## CCCCCc1ccccn1
OR8D1 (Homo sapiens)
  odorant receptor agonist call: inactive
